An excerpt weighted towards active compounds, which were near 9.4% of everything screened.
Beta apoptosis – inhibitors of cytokine-induced beta cell apoptosis, primary screen, luminescence | INS-1E cytokine-induced death, ATP luminescence, 48 h; percent of positive-control rescue, neutral wells zero | protection from apoptosis, % (test concentration not listed) | 300,000 compounds, 0.8% hits | AID 435005, 2010;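 active means Every replicate reaches about 75%, or at least half do and their mean reaches it too, limit read from the data; inconclusive means At least half of replicates reach the limit but their mean does not; inactive means Under half of replicates reach the limit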;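 further: 0% = cytokine-treated negative control wells and 100% = positive control rescue; higher means more ATP so stronger rescue from cytokine killing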
Mdm2 MdmX PPI – inhibitors of human Mdm2-MdmX association, primary screen, cell-based, luminescence, split luciferase, SaOS-2, uHTS; Protein Mdm4 (Homo sapiens) + E3 ubiquitin-protein ligase Mdm2 (Homo sapiens), …; SaOS-2 split-luciferase Mdm2/MdmX complementation; inhibition, % at 8 µM; 330,000 compounds, 3% hits; AID 485346, 2010;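 active means inhibition of at least 50% at 8 µM in the primary screen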
T cruzi inh – inhibitors of intracellular T. cruzi growth, primary screen, luminescence, NIH3T3 host cells; 300,000 compounds, 1.4% hits; inhibition, % (test concentration not listed); T. cruzi beta-gal in NIH3T3, 90 h;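 active means mean inhibition across valid replicates above about 55%, limit read from the data; inconclusive means mean below that limit but half or more replicates reach it; inactive means mean below it, under half of replicates reach it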;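 further: signal also drops with host cell toxicity which is not excluded here; 0% = plate median of DMSO wells and 100% = zero luminescence signal; higher percent means less beta-gal luminescence so fewer parasites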
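Material: NIH/3T3 host cells with β-galactosidase reporter T. cruzi; Input: 5,000 host fibroblasts per well; Medium: DMEM, 2% fetal bovine serum; Compound: 50 nL DMSO compound solution per well; Schedule: 3 h host attachment, then at least 90 h co-culture; Detection: luminescent β-galactosidase signal after 60 min lysis.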
CSC inhib – cancer stem cell viability inhibitors, primary screen, luminescence | cancer stem cell-like cells viability | inhibition, % at 7.5 µM | 300,000 compounds, 1.1% hits; in the data active means inhibition above about 75%; inconclusive means no clear call, values can overlap the other calls; tested in HMLE shEcad cells
SKKanGAS inh – S. pyogenes SKKanGAS growth inhibitors in kanamycin, primary screen, streptokinase expression inhibitor project, SKKanGAS strain, BacTiter-Glo luminescence; 6 h; inhibition, % at 7.5 µM; 300,000 compounds, 1.3% hits; AID 1662, 2009;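 active means mean replicate score, as percent of positive control median, at least 50; inconclusive means mean below 50 but one replicate at or above 50; inactive means mean and every replicate below 50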;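 further: strain carries kanamycin resistance gene driven by streptokinase promoter and grows in 40 µg/ml kanamycin; loss of luminescence reflects streptokinase promoter inhibition or plain growth inhibition; 0% = median of DMSO wells and 100% = positive control at its reference dose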
Lmaj promast – Leishmania major promastigote growth inhibition, primary screen; Leishmania major promastigotes, resazurin fluorescence viability; inhibition, % at 10 µM; 200,000 compounds, 9% hits; AID 1063, 2008; in the data active means inhibition above about 50%;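 further: promastigotes grown with compound for 44 hours at 28 °C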
Active calls of the source: *; ? = inconclusive; nt = no result given.

SMILES	Beta apoptosis	Mdm2 MdmX PPI	T cruzi inh	CSC inhib	SKKanGAS inh	Lmaj promast
O=C(C1CCC(CNS(=O)(=O)c2ccccc2)CC1)N1CCOCC1 (stereo unspecified)	-7	19	-7	-19	-8	nt
Cc1ccc(C)c(N2CCN(C(=O)c3ccc(CS(=O)(=O)c4ccccc4C)o3)CC2)c1	8	31	2	-2	-10	9
CCOc1ccc(C(=O)Nc2ccc(N3CCN(C(C)=O)CC3)cc2)cc1[N+](=O)[O-]	-3	-5	-3	5	6	-2
C=CCNC(=O)c1ccccc1NC(=O)COc1ccccc1	-9	15	6	-13	-6	-2
CN1/C(=C\C(=O)COC(=O)c2ccc(O)c(O)c2)C(C)(C)c2ccccc21	95*	30	-3	28	12	8
COc1ccc(C2CC(c3ccccc3)=NN2C(=S)Nc2ccccc2)cc1 (stereo unspecified)	5	28	21	2	-7	37
COc1cc(NC(=O)COc2ccc(Cl)cc2)ccc1-c1cc2ccccc2oc1=O	-9	48	30	47	12	63*
CN(Cc1cn(C)nc1-c1ccc(Oc2ccccc2)cc1)CC1COCCO1 (stereo unspecified)	-7	-32	5	36	-1	85*
O=C(CN1C(=O)COc2ccc(Cl)cc21)NCC1CCCO1 (stereo unspecified)	-2	8	-6	-3	-4	nt
O=C(CCc1nnc2n(Cc3ccccc3)c(=O)c3ccccc3n12)NCCN1CCOCC1	-4	17	-1	0	7	nt
COc1ccc(NS(=O)(=O)c2ccc(-c3coc(C)n3)cc2)cc1OC	107*	18	-36	0	-1	nt
O=C(O)CCCNc1cc(N2CCN(C(=O)c3ccco3)CC2)c2noc3c2c1C(=O)c1ccccc1-3	nt	26	-3	6	52*	nt
O=C1c2[nH]nc(-c3ccccc3O)c2C(c2ccccc2F)N1Cc1ccco1 (stereo unspecified)	-3	20	14	6	-3	100*
CCOc1ccc(CN2CCN(CC3=Cc4cccc(OC)c4OC3)CC2CCO)cc1 (stereo unspecified)	-5	7	56*	3	2	78*
Cc1cc(C)cc(Nc2ccc([N+](=O)[O-])nc2[N+](=O)[O-])c1	-2	-19	67*	-3	-3	43
CCNc1ccc(Br)cc(C(=O)/C=C/c2ccc(Cl)cc2)c1=O	7	9	-5	nt	3	84*
Cn1c(-c2ccc(N)cc2)nc2ccccc21	-5	-44	nt	-8	nt	-1
COc1ccccc1C1CC(c2ccccc2)=NN1C(=S)Nc1ccccc1 (stereo unspecified)	6	14	-8	-1	6	79*
COc1ccc(OC)c(NC(=O)c2nnn(Cc3ccccc3C)c2N)c1	-6	13	2	106*	-7	20
Cc1c(C(=O)Nc2ccc(F)cc2)oc2ccc(S(=O)(=O)N3CCC4(CC3)OCCO4)cc12	6	24	-2	-8	-5	33
COc1ccc(OCCSc2ncc(CO)n2C)cc1	1	36	-3	-10	2	nt
Fc1ccc(CN2CCN3CCCC3C2C2CCCCC2)cc1F (stereo unspecified)	-4	19	nt	-3	nt	99*
Cc1cc(NC(=O)Cn2cnc3c(nnn3-c3ccc(C)c(Cl)c3)c2=O)no1	-4	43	-8	-9	-3	-6
COc1ccc(C(=O)NC(C)c2nnc(SCC(=O)NC3CCCC3)n2C)cc1 (stereo unspecified)	-6	-2	-3	-4	3	nt
CCn1c(SCC(=O)NC2=NCCS2)nnc1C(C)NC(=O)c1ccccc1Br (stereo unspecified)	-3	11	-2	-2	-4	nt
SMILES	Beta apoptosis	Mdm2 MdmX PPI	T cruzi inh	CSC inhib	SKKanGAS inh	Lmaj promast
COc1cccc2c1-c1c(O)cccc1C2=O	-5	13	-1	-4	0	nt
CN(C)/C=C1\C(=O)ON=C1c1ccccc1	-6	-42	-17	-7	2	0
Cc1ccc(CN2C(=O)[C@H]3Cc4c([nH]c5ccccc45)C(C)(C)N3C2=O)cc1	4	1	8	-2	25	nt
COc1ccc2oc(=Nc3cc(F)ccc3F)c(C(N)=O)cc2c1	-10	49	-1	66	-4	59*
C/C(=N\N1C(=O)c2ccccc2NC1c1ccccc1)c1ccccc1O (stereo unspecified)	87*	-22	66*	3	-7	-7
Cc1c(Cl)cccc1NC(=O)CN1CCC(C(O)(c2ccccc2)c2ccccc2)CC1	0	34	62*	30	23	21
COc1ccc2c(c1)Cc1sc(NC(=O)c3cccs3)nc1-2	10	-87	55*	-3	14	21
CC(C)c1ccccc1OCCCN1CCCC1	nt	11	37	-7	5	nt
C=CCn1c(C2CC2)n[nH]c1=S	-4	-2	-13	-3	-2	-7
COc1ccccc1CNC(=O)CN(C)S(=O)(=O)c1ccc(F)cc1	0	14	4	1	-1	nt
COc1ccc(C2=NS(=O)(=O)N(C)C(C(=O)Nc3ccc4c(c3)OCO4)=C2)cc1OC	3	22	4	-4	0	nt
Cc1cccnc1NC(=O)C1CCCN1S(=O)(=O)c1ccc(Cl)cc1 (stereo unspecified)	-9	6	6	-5	-2	nt
COc1ccc2[nH]c(CN3CCN(CCC(C)C)C(CCO)C3)c(C)c2c1 (stereo unspecified)	-6	-16	61*	-1	-14	34
CCOC(=O)c1ccc2c(c1)N(Cc1ccccc1C)C(=O)c1ccccc1S2=O (stereo unspecified)	-2	-1	5	10	8	99*
CCCC1(c2ccccc2)NC(=O)N(CC(=O)Nc2cc(C)ccc2OC)C1=O (stereo unspecified)	93*	-38	16	-19	0	nt
COc1ccc(-n2cc(CN(C)C(C)c3ccncn3)c(-c3cccc(F)c3)n2)cc1 (stereo unspecified)	-7	9	66*	-6	-7	35
C=CCNC(=S)N(CC)c1cccc2ccccc12	2	-4	-37	6	-16	6
CCOc1cc(C(C(=O)NCC2CCCO2)N(C(=O)Cn2nnc3ccccc32)c2ccc(OC)c(OC)c2)ccc1O (stereo unspecified)	-5	-18	-5	nt	-1	nt
O=[N+]([O-])c1nn(-c2ccc(Cl)cc2)n(O)c1=NCc1cccnc1	8	-34	24	-7	-2	96*
